Reference: ChEMBL document CHEMBL2086327, “A click chemistry approach to pleuromutilin derivatives, part 2: conjugates with acyclic nucleosides and their ribosomal binding and antibacterial activity” (2012)
Converted amounts (≈) assume the structure as drawn.

Assays:
Nucleic Acid [1] = test: Binding affinity to Escherichia coli 23S rRNA U2506 assessed as degree of protection against CMCT at 5 uM by Chemical footprinting analysis relative to control; type: nucleic-acid assay
Summary of the method: (§1)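 Ribosomes came from E. coli MRE600 grown in LB, lysed and purified on sucrose gradients. They were incubated with drug at 5 or 50 μM and then modified with CMCT. Read-out was primer extension with a Cy5-labeled primer, gel electrophoresis and laser scanning. Band intensity with drug is given relative to no-drug control, after subtracting background from unmodified samples (1.00 = no protection, 0 = full protection). Values are means of at least two experiments.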

Nucleic Acid [2] = test: Binding affinity to Escherichia coli 23S rRNA U2506 assessed as degree of protection against CMCT at 50 uM by Chemical footprinting analysis relative to control; type: nucleic-acid assay; summary of the method: as §1
Escherichia coli = test: Antibacterial activity against Escherichia coli AS19 after 24 hrs by microtitre plate reader; type: functional; conditions: AS19, 24 h
Summary of the method: (§2)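 Microtiter broth dilution. Media: E. coli AS19 in LB; B. subtilis 168 in 25% BHI/75% LB/0.05% Tween; L. innocua in 50% BHI/50% LB. Overnight cultures started from single colonies were diluted to OD450 0.01 and mixed 1:1 with 2-fold drug dilutions (0.125–32 μg/mL). Growth was read as OD450. MIC is the lowest concentration giving complete growth inhibition (E. coli read at 24 h).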

Nucleic Acid [3] = test: Binding affinity to Escherichia coli 23S rRNA U2585 assessed as degree of protection against CMCT at 5 uM by Chemical footprinting analysis relative to control; type: nucleic-acid assay; summary of the method: as §1
Bacillus subtilis = test: Antibacterial activity against Bacillus subtilis 168 after 12 hrs by microtitre plate reader; type: functional; conditions: Bacillus subtilis, 168, 12 h; summary of the method: as §2
Listeria innocua = test: Antibacterial activity against Listeria innocua after 24 hrs by microtitre plate reader; type: functional; summary of the method: as §2
Nucleic Acid [4] = test: Binding affinity to Escherichia coli 23S rRNA U2585 assessed as degree of protection against CMCT at 50 uM by Chemical footprinting analysis relative to control; type: nucleic-acid assay; summary of the method: as §1

| SMILES | Ratio (Nucleic Acid [1]) | Ratio (Nucleic Acid [2]) | MIC (Escherichia coli) | Ratio (Nucleic Acid [3]) | MIC (Bacillus subtilis) | MIC (Listeria innocua) | Ratio (Nucleic Acid [4]) |
| --- | --- | --- | --- | --- | --- | --- | --- |
| C=C[C@]1(C)C[C@@H](OC(=O)Cn2cc(CCCn3cnc4c(N)ncnc43)nn2)[C@]2(C)[C@H](C)CC[C@]3(CCC(=O)[C@H]32)[C@@H](C)[C@@H]1O | 0.13 | 0.05 | 8 µg/mL (≈ 13.2 µM) | 0.23 | > 32 µg/mL | > 32 µg/mL | 0.17 |
| C=C[C@]1(C)C[C@@H](OC(=O)Cn2ccnn2)[C@]2(C)[C@H](C)CC[C@]3(CCC(=O)[C@H]32)[C@@H](C)[C@@H]1O | 0.48 | 0.18 | 16 µg/mL (≈ 37.2 µM) | 0.66 | > 32 µg/mL | > 32 µg/mL | 0.42 |
| C=C[C@]1(C)C[C@@H](OC(=O)Cn2cc(COCCn3cc(C)c(=O)[nH]c3=O)nn2)[C@]2(C)[C@H](C)CC[C@]3(CCC(=O)[C@H]32)[C@@H](C)[C@@H]1O | 0.28 | 0.08 | ≥ 32 µg/mL | 0.43 | > 32 µg/mL | > 32 µg/mL | 0.24 |
| C=C[C@]1(C)C[C@@H](OC(=O)CSCCN(CC)CC)[C@]2(C)[C@H](C)CC[C@]3(CCC(=O)[C@H]32)[C@@H](C)[C@@H]1O [TIAMULIN] | 0.07 | 0.03 | 0.5 µg/mL (≈ 1.01 µM) | 0.54 | > 32 µg/mL | > 32 µg/mL | 0.5 |
| C=C[C@]1(C)C[C@@H](OC(=O)Cn2nncc2CCCn2cnc3c(N)ncnc32)[C@]2(C)[C@H](C)CC[C@]3(CCC(=O)[C@H]32)[C@@H](C)[C@@H]1O | 0.09 | 0.04 | 16 µg/mL (≈ 26.5 µM) | 0.19 | > 32 µg/mL | > 32 µg/mL | 0.16 |
| C=C[C@]1(C)C[C@@H](OC(=O)Cn2cc(/C=C/Cn3cnc4c(N)ncnc43)nn2)[C@]2(C)[C@H](C)CC[C@]3(CCC(=O)[C@H]32)[C@@H](C)[C@@H]1O | 0.1 | 0.05 | 8 µg/mL (≈ 13.3 µM) | 0.29 | 16 µg/mL (≈ 26.5 µM) | > 32 µg/mL | 0.16 |
| C=C[C@]1(C)C[C@@H](OC(=O)Cn2cc(C[C@@H]3[C@H](O)[C@@H](CO)O[C@H]3n3ccc(=O)[nH]c3=O)nn2)[C@]2(C)[C@H](C)CC[C@]3(CCC(=O)[C@H]32)[C@@H](C)[C@@H]1O | 0.31 | 0.09 | > 32 µg/mL | 0.46 | > 32 µg/mL | > 32 µg/mL | 0.26 |
| C=C[C@]1(C)C[C@@H](OC(=O)Cn2cc(COCc3ccccc3)nn2)[C@]2(C)[C@H](C)CC[C@]3(CCC(=O)[C@H]32)[C@@H](C)[C@@H]1O | 0.3 | 0.08 | > 32 µg/mL | 0.5 | > 32 µg/mL | > 32 µg/mL | 0.41 |
| C=C[C@]1(C)C[C@@H](OC(=O)CO)[C@]2(C)[C@H](C)CC[C@]3(CCC(=O)[C@@H]32)[C@@H](C)[C@@H]1O [PLEUROMUTILIN] | 0.28 | 0.08 | 1 µg/mL (≈ 2.64 µM) | 0.89 | 32 µg/mL (≈ 84.5 µM) | > 32 µg/mL | 0.8 |
| C=C[C@]1(C)C[C@@H](OC(=O)Cn2cc(/C=C/Cn3cc(C)c(=O)[nH]c3=O)nn2)[C@]2(C)[C@H](C)CC[C@]3(CCC(=O)[C@H]32)[C@@H](C)[C@@H]1O | 0.18 | 0.06 | ≥ 32 µg/mL | 0.39 | > 32 µg/mL | > 32 µg/mL | 0.21 |
| C=C[C@]1(C)C[C@@H](OC(=O)Cn2cc(COCn3cc(C)c(=O)[nH]c3=O)nn2)[C@]2(C)[C@H](C)CC[C@]3(CCC(=O)[C@H]32)[C@@H](C)[C@@H]1O | 0.23 | 0.07 | > 32 µg/mL | 0.37 | > 32 µg/mL | > 32 µg/mL | 0.22 |
| C=C[C@]1(C)C[C@@H](OC(=O)Cn2cc(COCn3cnc4c(N)ncnc43)nn2)[C@]2(C)[C@H](C)CC[C@]3(CCC(=O)[C@H]32)[C@@H](C)[C@@H]1O | 0.21 | 0.06 | > 32 µg/mL | 0.37 | > 32 µg/mL | > 32 µg/mL | 0.22 |
| C=C[C@]1(C)C[C@@H](OC(=O)Cn2cc(-c3ccc(-n4cnc5c(N)ncnc54)cc3)nn2)[C@]2(C)[C@H](C)CC[C@]3(CCC(=O)[C@H]32)[C@@H](C)[C@@H]1O | 0.18 | 0.08 | > 32 µg/mL | 0.4 | > 32 µg/mL | > 32 µg/mL | 0.22 |
| C=C[C@]1(C)C[C@@H](OC(=O)Cn2cc(-c3cccc(-n4cnc5c(N)ncnc54)c3)nn2)[C@]2(C)[C@H](C)CC[C@]3(CCC(=O)[C@H]32)[C@@H](C)[C@@H]1O | 0.06 | 0.06 | 1 µg/mL (≈ 1.57 µM) | 0.1 | 8 µg/mL (≈ 12.5 µM) | > 32 µg/mL | 0.07 |
| C=C[C@]1(C)C[C@@H](OC(=O)CSC(C)(C)CNC(=O)[C@H](N)C(C)C)[C@]2(C)[C@H](C)CC[C@]3(CCC(=O)[C@H]32)[C@@H](C)[C@@H]1O [VALNEMULIN] | 0.05 | 0.04 | < 0.125 µg/mL | 0.15 | 2 µg/mL (≈ 3.54 µM) | 1 µg/mL (≈ 1.77 µM) | 0.16 |
